Assay results from PubChem BioAssay AID1217 (Sanford-Burnham Center for Chemical Genomics, 2008).
In all, about 190,000 compounds went through this assay and about 1,300 (0.68%) were called active. For the sample, actives were picked, then their nearest neighbours and some compounds at random. Values without a mark were called inactive.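 Rule for the calls: active = primary screen inhibition at 20 µM above a set limit (cut at about 50% in these data); inactive = the rest.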

Each molecule was assayed on diaphorase (Clostridium kluyveri) (assay: compounds blocking diaphorase resazurin reduction – biochemical, uHTS, resorufin fluorescence, counter-screen for diaphorase-coupled primary assays, primary screen (AID 1217;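 note: plate controls were DMSO with full reaction for no effect and wells lacking NADH for full effect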)). Settings: diaphorase resazurin-to-resorufin fluorescence, NADH, 16 min; at 20 µM; active compounds read high.
Outline: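 Benchmarks: positive control wells lacking NADH, neutral wells with DMSO only. System: bacterial diaphorase enzyme (C. kluyveri). Input: 0.14 U/mL diaphorase, enzyme working solution. Detection: resorufin fluorescence, excitation 544 nm, emission 590 nm. Times: 16-min room-temperature incubation before reading.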

Row | SMILES | inhibition
1 | COc1ccccc1N=C1SCCCN1C | 7.6%
2 | O=C(Cc1ccccc1)N1CCN(C2CCCCCC2)CC1 | 19.6%
3 | COc1cccc(N2C(=O)NC(=O)/C(=C\c3ccc([N+](=O)[O-])s3)C2=O)c1 | 27.2%
4 | Cc1ccc2c(c1)=C/C(=C\c1c(O)[nH]c(=O)[nH]c1=O)C(=O)N=2 | 65.8% (active)
5 | CN(C)c1nc(N(C)C)nc(N(C#N)CCCl)n1 | -15.8%
6 | COc1ccc(-c2nn(CCC#N)cc2C(=O)O)cc1 | 0.1%
7 | O=C1N=c2ccccc2=C/C1=C\c1c(O)[nH]c(=S)[nH]c1=O | 20%
8 | COc1ccc(NC(=O)c2cn(CCC#N)nc2-c2ccc([N+](=O)[O-])cc2)cc1 | 1.1%
9 | COc1ccccc1N=Nc1c(O)[nH]c(=S)[nH]c1=O | 51.2% (active)
10 | COc1ccccc1-n1c(O)c(C=NC2CC2)c(=O)[nH]c1=O | 7.4%
